In brackets after ≈: the same amount, converted by molar mass.
Tests used:
Type in all cases: functional
Human alphaherpesvirus 1 [1] = assay: Antiviral activity of the compound, determined by plaque-reduction assay against Herpes simplex virus (HSV) type 1, BW5 strain in Vero cells; details: Human alphaherpesvirus 1, Vero; read-out: ID50 (the source's name)
Summary of the method: (§1)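 Plaque reduction: confluent monolayers (Vero for HSV, MRC-5 for HCMV) infected with 30-50 PFU in PBS, 1 h adsorption, then compound dilutions in EMEM with 10% fetal bovine serum; 48 h at 37 °C, 5% CO2; fixed, Carbol fuchsin stained, plaques counted. ID50 = concentration reducing plaque number by 50% versus virus control.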

Human alphaherpesvirus 2 [2] = assay: Antiviral activity determined by plaque-reduction assay against Herpes simplex virus type 2, G strain in Vero cells; details: Human alphaherpesvirus 2, Vero; read-out: ID50 (the source's name); summary of the method: as §1
Human alphaherpesvirus 1 [3] = assay: Antiviral activity of the compound, determined by plaque-reduction assay against thymidine kinase deficient Herpes simplex virus type 1, Z826 strain in Vero cells; details: Human alphaherpesvirus 1, Vero; read-out: ID50 (the source's name); summary of the method: as §1
Human betaherpesvirus 5 = assay: Antiviral activity determined by plaque-reduction assay against Human cytomegalovirus, AD-169 strain in MRC-5 cells; details: Human betaherpesvirus 5, MRC5; read-out: ID50 (the source's name); summary of the method: as §1
Human alphaherpesvirus 1 [4] = assay: In vitro antiviral activity of the compound, determined by plaque-reduction assay against Herpes simplex virus (HSV) type 1, BW5 strain in Vero cells; details: Human alphaherpesvirus 1, Vero; read-out: ID50 (the source's name); summary of the method: as §1
Cavia porcellus [5] = species on record: Cavia porcellus; assay: Duration of time of healing period in HSV-1 cutaneous infection in guinea pig at 5%ACV
Mus musculus [6] = assay: Percentage survival of mice after intraperitoneal administration of compound at 200 mg/kg per day in experiment 1; survival/ tested =3/4; details: ip
Cavia porcellus [7] = species on record: Cavia porcellus; assay: Total score of healing period in HSV-1 cutaneous infection in guinea pig at 5% ACV
Mus musculus [8] = assay: Percentage survival of mice after intraperitoneal administration of compound at 100 mg/kg per day in experiment 1; survival/ tested =7/10; details: ip
Summary of the method: (§2)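 Female Swiss mice (16–18 g) infected ip with (2-6) × 10^2 PFU HSV 1 HL-34, randomized into groups of 10. Ip dosing started 3 h postinfection, twice daily for 5 consecutive days; vehicle 0.2% carboxymethylcellulose with 0.2% Tween 80 in water. Mortality followed 21 days; survival by Fisher's exact test, mean survival time by Gehan-Wilcoxon.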

Cavia porcellus [9] = species on record: Cavia porcellus; assay: Total score of lesion formation in HSV-1 cutaneous infection in guinea pig at 5% ACV
Cavia porcellus [10] = species on record: Cavia porcellus; assay: Duration of time of lesion formation in HSV-1 cutaneous infection in guinea pig at 5%ACV
Mus musculus [11] = assay: Percentage survival of mice after intraperitoneal administration of compound at 200 mg/kg per day in experiment 2; survival/ tested =7/9; details: ip; summary of the method: as §2
Human alphaherpesvirus 2 [12] = assay: In vitro antiviral activity determined by plaque-reduction assay against Herpes simplex virus type 2, G strain in Vero cells; details: Human alphaherpesvirus 2, Vero; read-out: ID50 (the source's name); summary of the method: as §1
Mus musculus [13] = assay: Percentage survival of mice after intraperitoneal administration of compound at 50 mg/kg per day in experiment 1; survival/ tested =5/10; details: ip; summary of the method: as §2
Cavia porcellus [14] = species on record: Cavia porcellus; assay: Mean of severity score obtained from five different individuals at 5% ACV
Human alphaherpesvirus 1 [15] = assay: In vitro antiviral activity of the compound, determined by plaque-reduction assay against thymidine kinase deficient Herpes simplex virus type 1, Z826 strain in Vero cells; details: Human alphaherpesvirus 1, Vero; read-out: ID50 (the source's name); summary of the method: as §1
Mus musculus [16] = assay: Percentage survival of mice after intraperitoneal administration of compound at 200 mg/kg per day in experiment 1; survival/ tested =10/10; details: ip; summary of the method: as §2
Mus musculus [17] = assay: Percentage survival of mice after intraperitoneal administration of compound at 1 mg/kg per day in experiment 2; survival/ tested =9/10; details: ip; summary of the method: as §2
Cavia porcellus [18] = species on record: Cavia porcellus; assay: Total score of healing period in HSV-1 cutaneous infection in guinea pig at 5% HPMPC
Cavia porcellus [19] = species on record: Cavia porcellus; assay: Duration of time of healing period in HSV-1 cutaneous infection in guinea pig at 5% HPMPC
Mus musculus [20] = assay: Mean survival time of mice was determined after intraperitoneal administration of compound at 100 mg/kg per day in experiment 1; summary of the method: as §2
Cavia porcellus [21] = species on record: Cavia porcellus; assay: Total score of healing period in HSV-1 cutaneous infection in guinea pig at 0.1% HPMPC
Cavia porcellus [22] = species on record: Cavia porcellus; assay: Duration of time of lesion formation in HSV-1 cutaneous infection in guinea pig at 1% HPMPC
Cavia porcellus [23] = species on record: Cavia porcellus; assay: Mean of severity score obtained from five different individuals at 0.1% HPMPC
Cavia porcellus [24] = species on record: Cavia porcellus; assay: Total score of lesion formation in HSV-1 cutaneous infection in guinea pig at 5% HPMPC
Cavia porcellus [25] = species on record: Cavia porcellus; assay: Total score of lesion formation in HSV-1 cutaneous infection in guinea pig at 1% HPMPC
Mus musculus [26] = assay: Mean survival time of mice was determined after intraperitoneal administration of compound at 10 mg/kg per day in experiment 2; summary of the method: as §2
Cavia porcellus [27] = species on record: Cavia porcellus; assay: Mean of severity score obtained from five different individuals at 1% HPMPC
Mus musculus [28] = assay: Percentage survival of mice after intraperitoneal administration of compound at 0.1 mg/kg per day in experiment 2; survival/ tested =5/10; details: ip; summary of the method: as §2
Cavia porcellus [29] = species on record: Cavia porcellus; assay: Mean of severity score obtained from five different individuals at 5% HPMPC
Mus musculus [30] = assay: Percentage survival of mice after intraperitoneal administration of compound at 10 mg/kg per day in experiment 1; survival/ tested =10/10; details: ip; summary of the method: as §2
Cavia porcellus [31] = species on record: Cavia porcellus; assay: Duration of time of healing period in HSV-1 cutaneous infection in guinea pig at 1% HPMPC
Mus musculus [32] = assay: Mean survival time of mice was determined after intraperitoneal administration of compound at 1 mg/kg per day in experiment 2; summary of the method: as §2
Cavia porcellus [33] = species on record: Cavia porcellus; assay: Duration of time of lesion formation in HSV-1 cutaneous infection in guinea pig at 5% HPMPC
Mus musculus [34] = assay: Mean survival time of mice was determined after intraperitoneal administration of compound at 200 mg/kg per day in experiment 1; summary of the method: as §2
Mus musculus [35] = assay: Percentage survival of mice after intraperitoneal administration of compound at 100 mg/kg per day in experiment 1; survival/ tested =10/10; details: ip; summary of the method: as §2
Mus musculus [36] = assay: Mean survival time of mice was determined after intraperitoneal administration of compound at 10 mg/kg per day in experiment 1; summary of the method: as §2
Cavia porcellus [37] = species on record: Cavia porcellus; assay: Total score of healing period in HSV-1 cutaneous infection in guinea pig 1%HPMPC
Cavia porcellus [38] = species on record: Cavia porcellus; assay: Duration of time of lesion formation in HSV-1 cutaneous infection in guinea pig at 0.1% HPMPC
Mus musculus [39] = assay: Percentage survival of mice after intraperitoneal administration of compound at 10 mg/kg per day in experiment 2; survival/ tested =10/10; details: ip; summary of the method: as §2
Cavia porcellus [40] = species on record: Cavia porcellus; assay: Duration of time of healing period in HSV-1 cutaneous infection in guinea pig at 0.1% HPMPC
Mus musculus [41] = assay: Mean survival time of mice was determined after intraperitoneal administration of compound at 0.1 mg/kg per day in experiment 2; summary of the method: as §2
Cavia porcellus [42] = species on record: Cavia porcellus; assay: Total score of lesion formation in HSV-1 cutaneous infection in guinea pig at 0.1% HPMPC

Nc1ncnc2c1ncn2C[C@@H](CO)OCP(=O)(O)O
IC50 (Human alphaherpesvirus 1 [1]): 9.3 µg/mL (≈ 30.7 µM) | IC50 (Human alphaherpesvirus 2 [2]): 25.2 µg/mL (≈ 83.1 µM) | IC50 (Human alphaherpesvirus 1 [3]): 3.2 µg/mL (≈ 10.6 µM) | IC50 (Human betaherpesvirus 5): 0.27 µg/mL (≈ 0.89 µM)

Nc1ccn(CCOCP(=O)(O)O)c(=O)n1
IC50 (Human alphaherpesvirus 1 [1]): > 100 µg/mL | IC50 (Human alphaherpesvirus 2 [2]): > 100 µg/mL | IC50 (Human betaherpesvirus 5): > 2.7 µg/mL

Nc1nc2c(ncn2COCCO)c(=O)[nH]1 [ACYCLOVIR]
IC50 (Human alphaherpesvirus 1 [4]): 0.5 µg/mL (≈ 2.22 µM) | Duration time (Cavia porcellus [5]): 4.2 | survival at 200 mg/kg/day (Mus musculus [6]): 75% | Total score (Cavia porcellus [7]): 60.4 | survival at 100 mg/kg/day (Mus musculus [8]): 70% | Total score (Cavia porcellus [9]): 14 | Duration time (Cavia porcellus [10]): 5.4 | survival at 200 mg/kg/day (Mus musculus [11]): 78% | IC50 (Human alphaherpesvirus 2 [12]): 0.3 µg/mL (≈ 1.33 µM) | survival at 50 mg/kg/day (Mus musculus [13]): 50% | Severity mean (Cavia porcellus [14]): 2.4 | IC50 (Human alphaherpesvirus 1 [15]): 4.3 µg/mL (≈ 19.1 µM)

Nc1ccn(C[C@@H](CO)OCP(=O)(O)O)c(=O)n1.O.O [CIDOFOVIR]
survival at 200 mg/kg/day (Mus musculus [16]): 100% | survival at 1 mg/kg/day (Mus musculus [17]): 90% | IC50 (Human alphaherpesvirus 1 [1]): 5.4 µg/mL | Total score (Cavia porcellus [18]): 85.4 | Duration time (Cavia porcellus [19]): 4.2 | Mean survival time (Mus musculus [20]): 21 days | IC50 (Human alphaherpesvirus 2 [2]): 2.3 µg/mL | Total score (Cavia porcellus [21]): 72.8 | Duration time (Cavia porcellus [22]): 3.8 | Severity mean (Cavia porcellus [23]): 1.4 | Total score (Cavia porcellus [24]): 3 | Total score (Cavia porcellus [25]): 7 | Mean survival time (Mus musculus [26]): 21 days | Severity mean (Cavia porcellus [27]): 1 | survival at 0.1 mg/kg/day (Mus musculus [28]): 50% | IC50 (Human alphaherpesvirus 1 [3]): 0.7 µg/mL | Severity mean (Cavia porcellus [29]): 0.8 | survival at 10 mg/kg/day (Mus musculus [30]): 100% | IC50 (Human betaherpesvirus 5): 0.22 µg/mL | Duration time (Cavia porcellus [31]): 3.8 | Mean survival time (Mus musculus [32]): 19.7 days | Duration time (Cavia porcellus [33]): 2.2 | Mean survival time (Mus musculus [34]): 21 days | survival at 100 mg/kg/day (Mus musculus [35]): 100% | Mean survival time (Mus musculus [36]): 21 days | Total score (Cavia porcellus [37]): 75 | Duration time (Cavia porcellus [38]): 3.8 | survival at 10 mg/kg/day (Mus musculus [39]): 100% | Duration time (Cavia porcellus [40]): 4.4 | Mean survival time (Mus musculus [41]): 14.9 days | Total score (Cavia porcellus [42]): 8.2

Nc1nc2c(ncn2COC(CO)CO)c(=O)[nH]1 [GANCICLOVIR]
IC50 (Human alphaherpesvirus 1 [1]): 0.23 µg/mL (≈ 0.901 µM) | IC50 (Human alphaherpesvirus 2 [2]): 0.94 µg/mL (≈ 3.68 µM) | IC50 (Human alphaherpesvirus 1 [3]): > 10 µg/mL | IC50 (Human betaherpesvirus 5): 1.8 µg/mL (≈ 7.05 µM)
